# Source: PubChem BioAssay (The Scripps Research Institute Molecular Screening Center)
# Hits are enriched below; roughly 1.9% of the tested compounds scored in any of these assays.
# M5 ag: agonists of human muscarinic M5 receptor (CHRM5). P08912. CHO-K1 hM5 cells, Fluo-8 calcium fluorescence; 0% DMSO wells, 100% maximal acetylcholine response. activation, % at 3 µM. 0.19% of 360,000 active. AID 624037;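 active = activation above the run's mean over test compounds plus 3 SD, cut at about 23% in these data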;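 note: signal is peak over basal fluorescence ratio across the kinetic read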
# CHRM4 PAM: CHRM4 positive allosteric modulation; 0.4% of 360,000 active; activation, % at 3 µM; P08173; CHO-K1 hM4/Gqi5, Fluo-8 calcium fluorescence, ACh EC20; 0% = ACh EC20, 100% = maximal ACh;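 active = activation above its plate's cutoff, the mean activation of sample wells plus 3 SD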
# Target sequence (P08173 whole entry, looked up): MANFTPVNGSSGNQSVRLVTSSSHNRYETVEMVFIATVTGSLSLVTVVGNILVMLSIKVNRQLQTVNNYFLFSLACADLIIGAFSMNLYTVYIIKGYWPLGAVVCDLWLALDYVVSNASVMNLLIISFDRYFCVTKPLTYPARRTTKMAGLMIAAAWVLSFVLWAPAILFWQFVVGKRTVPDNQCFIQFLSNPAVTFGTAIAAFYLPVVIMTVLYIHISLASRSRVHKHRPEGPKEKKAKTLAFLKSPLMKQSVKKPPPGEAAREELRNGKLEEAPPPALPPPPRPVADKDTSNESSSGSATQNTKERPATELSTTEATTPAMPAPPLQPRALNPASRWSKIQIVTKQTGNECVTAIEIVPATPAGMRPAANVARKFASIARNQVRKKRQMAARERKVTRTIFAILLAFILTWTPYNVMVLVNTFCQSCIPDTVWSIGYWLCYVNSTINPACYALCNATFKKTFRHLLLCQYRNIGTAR
# M4 antag: CHRM4 antagonism in calcium assay. CHO-hM4 cells, ACh EC80, Fluo-8 calcium fluorescence. inhibition, % at 3 µM. 0.73% of 360,000 active;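 active = inhibition above its plate's cutoff, the mean inhibition of sample wells plus 3 SD, cut at about 27% in these data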;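 note: 0% = acetylcholine EC80 with DMSO and 100% = DMSO without agonist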
# CHRM5 PAM: positive allosteric modulators of human muscarinic M5 receptor; P08912; CHO-K1 hM5, Fluo-8 calcium, ACh EC20 PAM; 0% = ACh EC20, 100% = ACh EC100; activation, % at 3 µM; 0.3% of 360,000 active;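 active = activation above the run cutoff, the mean activation of all test compounds plus 3 SD, cut at about 18% in these data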
#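 System: CHO-K1 hM5 cells. Reagent: acetylcholine, EC20 level. Compound dosing: single dose, 3 µM nominal final test concentration. Timing: Post-acetylcholine fluorescence recording 140 s. Detection: Fluo-8 calcium fluorescence. Read-out: % activation, ACh-normalized. Benchmarks: ACh EC20 and EC100 wells. Repeats: singlicate, one well per test compound.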
# M4 ag: agonists of human muscarinic M4 receptor (CHRM4); AID 624127; P08173; activation, % at 3 µM; 0.14% of 360,000 active; CHO-K1 hM4/Gqi5, Fluo-8 calcium fluorescence; vehicle 0%, full acetylcholine response 100%;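 active = activation above the run mean over all test wells plus 3 SD, cut at about 32% in these data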;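 note: peak over basal fluorescence ratio per well then scaled between controls; 0% = DMSO wells and 100% = acetylcholine at EC100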
# M5 antag: blocks acetylcholine activation of human M5 receptor. P08912. CHO-hM5 cells, Fluo-8 calcium fluorescence, ACh EC80. inhibition, % at 3 µM. 0.59% of 360,000 active. AID 624040;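 active = inhibition above a per-plate cutoff, the mean of that plate's test compounds plus 3 SD, cut at about 27% in these data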;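 note: 0% = acetylcholine EC80 with DMSO and 100% = DMSO without agonist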
# An asterisk follows results filed as active.
SMILES,M5 ag,CHRM4 PAM,M4 antag,CHRM5 PAM,M4 ag,M5 antag
Cc1nnsc1C(=O)NC1CCCc2c1cnn2-c1ccc(C(C)(C)C)cc1 (stereo not drawn),-1.7,-5.1,10.5,-12.9,13.1,27.5*
Cc1ccc(C(=O)C2CCN(C(=S)NCCCOC(C)C)CC2)cc1,7.4,5.9,-16.5,22.9*,3.8,-16.6
CC1(c2ccc(OC(F)F)cc2)NC(=O)N(CC(=O)Nc2ccc3[nH]c(=O)[nH]c3c2)C1=O (stereo not drawn),2.5,6.1,7.2,6.2,1.0,0.6
CC(C)(C)C(=O)Nc1nnc([C@H]2C[C@H](O)[C@@H](CO)O2)s1,1.2,7.5,-9.6,0.6,0.3,-6.8
Cc1ccc(CNC(=O)C2=CCN(S(=O)(=O)c3ccc(C)cc3)CC2)cc1,0.1,-5.9,-3.9,-10.0,6.3,3.7
O=C(Nc1cccc([N+](=O)[O-])c1)NC1CCCCCCC1,7.6,-12.9,5.6,-16.0,15.2,29.0*
CC1=C(C(=O)N(C)C)CC(CC(=O)NC2CCCC2)C(=O)N1CCC1=CCCCC1 (stereo not drawn),-0.1,0.7,-13.3,8.9,0.6,-19.0
CC(C)(C)OC(=O)CNC(=O)c1[nH]cnc1C(=O)NCCCCCNC(=O)OC(C)(C)C,4.1,-14.5,22.5,-38.7,34.5*,32.4*
Cc1c(C(=O)NCCC2=CCCCC2)oc2ccc(S(=O)(=O)N3CCC4(CC3)OCCO4)cc12,1.1,-22.2,34.1*,-18.5,15.2,21.5
Cc1cccc(C)c1NC(=O)C(c1ccnc2ccccc12)n1c(=O)c(-c2ccco2)nc2ccccc21 (stereo not drawn),-2.1,0.0,6.6,-2.6,0.9,9.6
O=C1CC(N2CCN(C/C=C/c3ccccc3)CC2)C(=O)N1Cc1cccs1 (stereo not drawn),-10.5,-23.7,33.8*,-32.8,2.5,38.7*
Cc1ccc(-c2nc3ccccc3n2C(C(=O)NC(C)(C)C)C2CC2)cc1 (stereo not drawn),0.2,1.9,-3.4,-0.4,3.2,1.1
O=C(NC(Cc1ccc(O)cc1)C(=O)O)c1ccc2c(c1)OCO2 (stereo not drawn),3.0,9.1,-15.7,5.1,0.4,-13.1
Cc1c(NC(=O)Nc2cccc(Cl)c2)c(=O)n(-c2ccccc2)n1C,-4.1,-3.5,14.1,-4.9,-0.1,13.6
O=C1CC(=C(c2ccccc2)c2ccccc2)C(=O)N1CCN1CCN(c2cccc(Cl)c2)CC1,-1.3,8.7,16.8,-1.0,1.1,-1.9
CC[C@]12c3[nH]c4ccccc4c3CCN1C(=O)C(CC(=O)NCC13CC4CC(CC(C4)C1)C3)C[C@@H]2C(=O)N1CCN(C(=O)c2ccco2)CC1 (stereo partly drawn),-0.1,-16.6,32.5*,-2.3,5.9,13.4
O=C(CNS(=O)(=O)c1ccc(F)cc1)N1CCN(c2ccccc2)CC1,1.9,2.3,27.1*,-3.9,2.3,6.2
CCOC(=O)N1CCN(CC(O)COc2cc(C)cc(C)c2)CC1 (stereo not drawn),-8.6,-9.6,-4.2,-4.7,0.2,10.3
CCOC(=O)C1=CCN(S(=O)(=O)c2ccccc2F)C1c1ccc(Cl)c(Cl)c1 (stereo not drawn),-3.8,-12.2,-11.2,-9.3,-1.3,-0.5
Cn1ccnc1C1CCCCN1Cc1nc(-c2ccc3c(c2)OCO3)no1 (stereo not drawn),-20.6,-25.1,26.6*,-26.3,-0.6,14.9
CCc1ccc(Nc2n[n+](-c3ccccc3)c(-c3ccc(N(CC)CC)cc3)s2)cc1,18.6,-9.0,29.5*,-15.8,42.0*,35.6*
CN(C)CCC(c1ccccc1)c1ccccn1 (stereo not drawn),-1.4,-8.6,13.9,-16.8,0.9,15.2
CCCCOc1cccc(C(=O)Nc2ccc(N3CCN(CC)CC3)cc2)c1,-12.4,-17.4,11.1,-29.9,2.8,38.8*
N#Cc1nc(-c2cccs2)oc1N1CCN(Cc2ccccc2)CC1,-1.7,2.9,84.6*,-3.5,8.5,-5.7
O=C(O)c1cccc(N2C(=O)CSC2c2c(F)cccc2Cl)c1 (stereo not drawn),1.4,-0.8,6.2,5.8,0.1,-1.5
O=C(c1c[nH]c(C(=O)C(Cl)(Cl)Cl)c1)c1ccc(F)cc1F,0.3,-2.0,-0.5,-12.5,22.1,27.5*
CCN(CC)c1ccc2c(-c3ccc(S(=O)(=O)O)cc3S(=O)(=O)[O-])c3ccc(=[N+](CC)CC)cc-3oc2c1,22.7,-17.2,17.2,-8.0,78.5*,7.9
C/C(=N\NC(=O)c1ccc(Cl)cc1)c1cccs1,-0.2,22.1*,-9.1,9.8,1.3,-0.2
CC1Cc2nc(SCC(=O)c3ccccc3)n(Cc3ccccc3)c(=O)c2S1 (stereo not drawn),-4.3,-5.0,-2.5,-4.9,4.1,1.1
